Data published in ChEMBL document CHEMBL4706649, “Design, synthesis and biological evaluation of new benzoxazolone/benzothiazolone derivatives as multi-target agents against Alzheimer's disease” (Eur J Med Chem, 2021).
Activity calls are given as the source filed them. The calls are words filed in the database; no cut-off is given here.

Legend:
[1] = Induction of apoptosis in mouse 3T3 cells assessed as necrotic cells at 10 uM measured after 24 hrs by Annexin V-FITC/propidium iodide staining based flow cytometry (reference value: 0%); format: cell-based; details: 3t3, 24 h
In short: (§1)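 3T3 fibroblasts exposed to compound for 24 h, with untreated cells as negative control. Cells trypsinized, PBS-washed, stained with Annexin V-FITC and PI by kit protocol, then analysed by flow cytometry. Populations: live (Annexin−/PI−), early apoptotic (Annexin+/PI−), late apoptotic (Annexin+/PI+) and dead (Annexin−/PI+). Percentages given as mean ± SD.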

Acetylcholinesterase [2] = target: Acetylcholinesterase (Electrophorus electricus, UniProt O42275); assay: Inhibition of electric eel AChE using acetylthiocholine iodide as substrate preincubated for 10 mins followed by substrate addition and measured for 10 mins by Ellman's method
Acetylcholinesterase (Electrophorus electricus, UniProt O42275), sequence (O42275 whole entry): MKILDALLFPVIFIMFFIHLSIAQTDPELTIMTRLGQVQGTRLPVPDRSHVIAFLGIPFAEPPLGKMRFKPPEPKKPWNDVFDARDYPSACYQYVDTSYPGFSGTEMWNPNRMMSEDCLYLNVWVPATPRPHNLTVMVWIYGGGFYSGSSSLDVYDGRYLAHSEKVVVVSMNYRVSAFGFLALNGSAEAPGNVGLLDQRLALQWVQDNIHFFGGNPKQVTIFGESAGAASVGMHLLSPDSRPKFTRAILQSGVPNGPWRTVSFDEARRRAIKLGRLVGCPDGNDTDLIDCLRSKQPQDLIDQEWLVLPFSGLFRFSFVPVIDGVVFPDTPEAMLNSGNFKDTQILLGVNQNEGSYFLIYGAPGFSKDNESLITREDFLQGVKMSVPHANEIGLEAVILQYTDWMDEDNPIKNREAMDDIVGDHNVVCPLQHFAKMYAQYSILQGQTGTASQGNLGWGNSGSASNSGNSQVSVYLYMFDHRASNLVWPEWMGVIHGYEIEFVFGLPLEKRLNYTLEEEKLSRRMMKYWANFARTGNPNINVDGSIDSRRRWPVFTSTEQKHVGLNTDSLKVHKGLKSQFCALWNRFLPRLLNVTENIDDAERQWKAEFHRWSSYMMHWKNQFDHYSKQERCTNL

THP-1 [3] = assay: Antiinflammatory activity in LPS-induced human THP-1 cells assessed as reduction in nitric oxide release at 10 uM peincubated for 1 hr followed by LPS stimulation and measured after 24 hrs by ELISA; format: functional, cell-based; details: time 25.0 hrs
In short: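 THP-1 cells plated overnight at 4×10⁴ cells/well, given test compound 1 h before 100 ng/ml LPS (E. coli O111:B4), then incubated 24 h. Cell-free supernatants stored at −20 °C, then NO measured by ELISA kit (sensitivity 1,12 […]) from a standard curve. Untreated cells as negative control, LPS-only as positive control. At least triplicate.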

THP-1 [4] = assay: Antiinflammatory activity in LPS-induced human THP-1 cells assessed as reduction in TNFalpha release at 10 uM peincubated for 1 hr followed by LPS stimulation and measured after 24 hrs by EIA; format: functional, cell-based; details: time 25.0 hrs
In short: (§2)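 THP-1 cells grown in RPMI 1640 with 10% FCS, penicillin and streptomycin at 37 °C, 5% CO2, then plated overnight at 4×10⁴ cells/well. Test compound added 1 h before 100 ng/ml E. coli O111:B4 LPS; 24 h incubation. Untreated and LPS-only controls. […]; cytokine read by EIA at 450 nm against a standard curve. At least triplicate.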

Acetylcholinesterase [5] = target: Acetylcholinesterase (Homo sapiens, UniProt P22303); assay: Inhibition of recombinant human AChE expressed in HEK293 cells using acetylthiocholine iodide as substrate preincubated for 10 mins followed by substrate addition and measured for 10 mins by Ellman's method
Acetylcholinesterase (Homo sapiens, UniProt P22303), sequence (P22303 whole entry): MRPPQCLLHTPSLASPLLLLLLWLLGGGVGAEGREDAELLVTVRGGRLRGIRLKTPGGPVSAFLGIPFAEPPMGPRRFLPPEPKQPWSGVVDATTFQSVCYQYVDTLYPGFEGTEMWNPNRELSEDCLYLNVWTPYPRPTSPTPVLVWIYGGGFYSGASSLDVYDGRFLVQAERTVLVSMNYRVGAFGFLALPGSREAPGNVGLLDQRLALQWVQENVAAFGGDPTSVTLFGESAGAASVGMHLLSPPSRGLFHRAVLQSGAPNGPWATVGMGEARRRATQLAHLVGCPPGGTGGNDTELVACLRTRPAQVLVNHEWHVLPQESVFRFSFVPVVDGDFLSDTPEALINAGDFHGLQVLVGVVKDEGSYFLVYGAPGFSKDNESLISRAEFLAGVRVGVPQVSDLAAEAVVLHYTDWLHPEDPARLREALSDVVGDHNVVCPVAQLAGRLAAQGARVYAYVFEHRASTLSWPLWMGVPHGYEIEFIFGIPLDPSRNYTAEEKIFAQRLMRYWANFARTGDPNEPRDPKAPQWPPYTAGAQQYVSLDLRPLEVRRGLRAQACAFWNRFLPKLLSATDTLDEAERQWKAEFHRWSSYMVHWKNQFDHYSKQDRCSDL

[6] = Induction of apoptosis in mouse 3T3 cells assessed as early apoptotic cells at 10 uM measured after 24 hrs by Annexin V-FITC/propidium iodide staining based flow cytometry (Rvb <= 0.97%); format: cell-based; details: 3t3, 24 h; in short: as §1
[7] = Cytotoxicity against mouse 3T3 cells assessed as cell viability at 0.1 uM measured after 24 hrs by MTT assay relative to control; format: cell-based; details: read-out: Activity
In short: (§3)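 3T3 fibroblasts (ATCC CCL92) grown as adherent monolayers in DMEM with 10% inactivated FBS, 2 mM L-glutamine and penicillin/streptomycin at 37 °C, 5% CO2. Cells exposed to compounds for 24 h. MTT added for 4 h, formazan dissolved in SDS for 24 h, OD read at 570 nm. Viability given as % of untreated OD; at least triplicate, mean ± SD.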

[8] = Cytotoxicity against mouse 3T3 cells assessed as cell viability at 1 uM measured after 24 hrs by MTT assay relative to control; format: cell-based; details: read-out: Activity; in short: as §3
[9] = target: Acetylcholinesterase (Electrophorus electricus) (UniProt O42275); assay: Inhibition of electric eel AChE at 100 uM using acetylthiocholine iodide as substrate preincubated for 10 mins followed by substrate addition and measured for 10 mins by Ellman's method relative to control; details: time 20.0 min
Acetylcholinesterase (Electrophorus electricus), sequence (O42275 24-633 limits assumed): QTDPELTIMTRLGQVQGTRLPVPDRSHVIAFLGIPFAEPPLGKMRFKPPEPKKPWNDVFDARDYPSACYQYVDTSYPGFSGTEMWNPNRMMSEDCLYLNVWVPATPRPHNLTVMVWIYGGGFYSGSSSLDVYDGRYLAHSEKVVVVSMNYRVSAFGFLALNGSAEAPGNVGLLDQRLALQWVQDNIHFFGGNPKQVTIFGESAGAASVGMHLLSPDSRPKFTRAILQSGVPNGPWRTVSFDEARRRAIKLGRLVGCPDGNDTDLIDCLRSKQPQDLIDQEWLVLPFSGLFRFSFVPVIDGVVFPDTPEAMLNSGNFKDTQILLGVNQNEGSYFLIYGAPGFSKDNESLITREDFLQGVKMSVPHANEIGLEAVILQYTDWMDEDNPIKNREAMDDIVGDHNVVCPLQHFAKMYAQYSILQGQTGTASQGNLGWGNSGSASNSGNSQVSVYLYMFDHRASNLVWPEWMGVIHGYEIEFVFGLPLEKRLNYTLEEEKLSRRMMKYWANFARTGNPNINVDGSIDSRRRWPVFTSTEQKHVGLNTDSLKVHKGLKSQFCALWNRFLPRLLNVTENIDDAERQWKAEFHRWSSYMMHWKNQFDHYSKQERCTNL
In short: (§4)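 Ellman single-concentration screen in 50 mM Tris-HCl pH 8.0 with DTNB (6.8 mM stock) and 1% DMSO. Enzyme solution 0.4 U/mL AChE or 0.8 U/mL BChE. Compound and enzyme preincubated 10 min at 25 °C, then ATI (10 mM stock) or BTI (30 mM stock) added. A412 followed for 10 min, blank-subtracted, % inhibition versus no-compound control. Triplicate.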

[10] = Cytotoxicity against mouse 3T3 cells assessed as cell viability at 10 uM measured after 24 hrs by MTT assay relative to control; format: cell-based; details: read-out: Activity; in short: as §3
THP-1 [11] = assay: Antiinflammatory activity in LPS-induced human THP-1 cells assessed as reduction in IL6 release at 10 uM peincubated for 1 hr followed by LPS stimulation and measured after 24 hrs by EIA; format: functional, cell-based; details: time 25.0 hrs; in short: as §2
[12] = Induction of apoptosis in mouse 3T3 cells assessed as viable cells at 10 uM measured after 24 hrs by Annexin V-FITC/propidium iodide staining based flow cytometry (reference value: 98.83 to 99%); format: cell-based; details: read-out: Activity; in short: as §1
[13] = Induction of apoptosis in mouse 3T3 cells assessed as late apoptotic cells at 10 uM measured after 24 hrs by Annexin V-FITC/propidium iodide staining based flow cytometry (reference value: 0.1 to 0.13%); format: cell-based; details: 3t3, 24 h; in short: as §1
[14] = target: Cholinesterase (Equus caballus) (UniProt P81908); assay: Inhibition of equine serum BChE at 100 uM using butyrylthiocholine iodide as substrate preincubated for 10 mins followed by substrate addition and measured for 10 mins by Ellman's method relative to control; details: time 20.0 min; in short: as §4
Cholinesterase (Equus caballus), sequence (P81908 whole entry): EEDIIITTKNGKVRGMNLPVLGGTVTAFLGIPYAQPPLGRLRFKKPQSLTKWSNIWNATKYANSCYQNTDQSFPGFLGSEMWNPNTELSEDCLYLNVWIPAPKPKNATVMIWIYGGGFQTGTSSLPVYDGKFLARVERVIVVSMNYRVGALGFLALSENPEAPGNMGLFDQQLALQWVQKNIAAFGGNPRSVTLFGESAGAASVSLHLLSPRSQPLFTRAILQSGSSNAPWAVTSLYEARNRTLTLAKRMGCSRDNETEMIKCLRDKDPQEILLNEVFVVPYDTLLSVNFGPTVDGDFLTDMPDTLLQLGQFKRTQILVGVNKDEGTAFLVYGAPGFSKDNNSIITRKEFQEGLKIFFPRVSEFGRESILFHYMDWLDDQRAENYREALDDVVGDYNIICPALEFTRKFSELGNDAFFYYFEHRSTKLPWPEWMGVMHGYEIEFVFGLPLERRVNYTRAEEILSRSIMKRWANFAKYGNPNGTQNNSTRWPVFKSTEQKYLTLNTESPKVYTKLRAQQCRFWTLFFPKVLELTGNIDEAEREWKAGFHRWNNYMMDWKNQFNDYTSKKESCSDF

[15] = target: Amyloid-beta precursor protein (Homo sapiens) (UniProt P05067); assay: Inhibition of amyloid beta (1 to 42) (unknown origin) self-induced aggregation at 50 uM by Thioflavin T based fluorometric assay relative to control
Amyloid-beta precursor protein (Homo sapiens), sequence (P05067 whole entry): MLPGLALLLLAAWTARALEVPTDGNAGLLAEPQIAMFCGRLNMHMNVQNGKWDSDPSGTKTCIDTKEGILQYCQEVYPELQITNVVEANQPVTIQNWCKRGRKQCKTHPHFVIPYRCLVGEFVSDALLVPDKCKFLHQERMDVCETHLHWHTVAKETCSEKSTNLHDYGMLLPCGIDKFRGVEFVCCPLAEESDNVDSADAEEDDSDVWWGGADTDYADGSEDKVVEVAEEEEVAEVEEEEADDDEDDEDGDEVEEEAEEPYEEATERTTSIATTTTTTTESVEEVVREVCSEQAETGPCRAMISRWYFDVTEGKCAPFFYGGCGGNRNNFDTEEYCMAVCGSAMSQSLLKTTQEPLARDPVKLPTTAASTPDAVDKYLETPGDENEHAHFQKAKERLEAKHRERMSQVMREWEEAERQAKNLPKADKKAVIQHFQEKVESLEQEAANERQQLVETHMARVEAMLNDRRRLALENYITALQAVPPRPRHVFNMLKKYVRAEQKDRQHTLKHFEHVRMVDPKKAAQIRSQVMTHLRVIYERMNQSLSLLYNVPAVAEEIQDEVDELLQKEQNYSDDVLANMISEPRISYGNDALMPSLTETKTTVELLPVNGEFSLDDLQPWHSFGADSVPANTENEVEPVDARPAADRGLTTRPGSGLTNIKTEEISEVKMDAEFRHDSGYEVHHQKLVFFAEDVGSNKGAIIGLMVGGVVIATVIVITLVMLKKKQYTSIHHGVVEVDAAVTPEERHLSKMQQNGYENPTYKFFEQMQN
In short: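 Thioflavin T fluorometric assay of Aβ1-42 self-aggregation, with inhibitor and Aβ42 both at 50 (equimolar). Samples dissolved in DMSO. Result given as % inhibition, mean of two independent experiments each run in triplicate.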

THP-1 [16] = assay: Antiinflammatory activity in LPS-induced human THP-1 cells assessed as reduction in IL1beta release at 10 uM peincubated for 1 hr followed by LPS stimulation and measured after 24 hrs by EIA; format: functional, cell-based; details: time 25.0 hrs; in short: as §2
[17] = Antioxidant activity assessed as trolox equivalent of AAPH radical scavenging activity at 10 uM measured every min for 90 mins by ORAC-FL assay; format: functional
In short: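 ORAC-FL in 75 mM phosphate buffer pH 7.4. Sample and fluorescein (150 nM final) preincubated 15 min at 37 °C, then AAPH (12 mM final) added. Fluorescence (ex 485/em 535 nm) read each minute for 90 min. Net AUC after blank subtraction, converted to Trolox equivalents from a Trolox curve (0.5–8, final; Trolox = 1). Duplicate wells, three independent assays.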

Cholinesterase [18] = target: Cholinesterase (Homo sapiens, UniProt P06276); assay: Inhibition of recombinant human BChE using butyrylthiocholine iodide as substrate preincubated for 10 mins followed by substrate addition and measured for 10 mins by Ellman's method
Cholinesterase (Homo sapiens, UniProt P06276), sequence (P06276 whole entry): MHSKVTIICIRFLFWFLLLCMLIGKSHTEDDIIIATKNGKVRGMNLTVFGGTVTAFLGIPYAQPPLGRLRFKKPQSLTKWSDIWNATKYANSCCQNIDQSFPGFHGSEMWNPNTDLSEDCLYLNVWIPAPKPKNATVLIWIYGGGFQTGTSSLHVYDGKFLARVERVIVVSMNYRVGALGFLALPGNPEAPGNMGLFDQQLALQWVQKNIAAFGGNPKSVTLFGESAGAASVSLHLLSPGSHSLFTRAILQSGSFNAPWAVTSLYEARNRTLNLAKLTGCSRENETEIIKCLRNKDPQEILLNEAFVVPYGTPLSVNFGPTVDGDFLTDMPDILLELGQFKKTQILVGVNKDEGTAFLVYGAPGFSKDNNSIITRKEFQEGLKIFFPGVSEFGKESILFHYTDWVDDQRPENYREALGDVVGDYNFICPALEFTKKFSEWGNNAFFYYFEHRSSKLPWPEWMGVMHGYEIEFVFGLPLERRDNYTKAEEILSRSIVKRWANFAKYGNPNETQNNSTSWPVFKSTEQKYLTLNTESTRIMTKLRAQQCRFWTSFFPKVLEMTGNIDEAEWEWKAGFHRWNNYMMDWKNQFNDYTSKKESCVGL
In short: (§5)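 BChE (0.8 U/mL solution) preincubated with inhibitor 10 min at 25 °C in Tris-HCl pH 8.0 with DTNB and 1% DMSO, then BTI (30 mM stock) added. A412 read over 10 min, blank-corrected. IC50 from log[inhibitor] versus % inhibition. Triplicate, mean ± SD.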

Homo sapiens [19] = organism: Homo sapiens; assay: Reversible inhibition of recombinant human BChE assessed as residual activity at 0.1 times IC50 using butyrylthiocholine iodide as substrate preincubated for 30 mins followed by 100-fold dilution in presence of substrate and measured after 15 mins by Ellman's method relative to control; details: time 45.0 min
Homo sapiens [20] = organism: Homo sapiens; assay: Reversible inhibition of recombinant human BChE assessed as residual activity at IC50 using butyrylthiocholine iodide as substrate preincubated for 30 mins followed by 100-fold dilution in presence of substrate and measured after 15 mins by Ellman's method relative to control; details: time 45.0 min
Cholinesterase [21] = target: Cholinesterase (Equus caballus, UniProt P81908); assay: Inhibition of equine serum BChE using butyrylthiocholine iodide as substrate preincubated for 10 mins followed by substrate addition and measured for 10 mins by Ellman's method; in short: as §5
Cholinesterase (Equus caballus, UniProt P81908), sequence (P81908 whole entry): as the sequence (P81908 whole entry) above

Structure (SMILES) | Activity [1] | Activity (THP-1 [3]) | Activity (THP-1 [4]) | Activity [6] [%] | viability at 24 h, 0.1 µM [7] [%] | viability at 24 h, 1 µM [8] [%] | inhibition [9] [%] | viability at 24 h, 10 µM [10] [%] | Activity (THP-1 [11]) | viability at 24 h, 10 µM [12] [%] | Activity [13] [%] | inhibition [14] [%] | inhibition [15] [%] | Activity (THP-1 [16]) | Activity [17] [equiv] | Activity (Homo sapiens [19]) [%] | Activity (Homo sapiens [20]) [%] | further results
Cn1c(=O)sc2cc(C(=O)CCN3CCN(Cc4ccccc4)CC3)ccc21 | 0.4% | Active | Active | 1.03 | 102 | 99.3 | 99 | 92.6 | Active | 98.3 | 0.1 | < 10 | 57.5 | Active | 3.7 |  |  | IC50 (Acetylcholinesterase [2]): 340 nM; IC50 (Acetylcholinesterase [5]): 460 nM
Cn1c(=O)sc2cc(NC(=O)CCCCN3CCC(c4ccccc4)CC3)ccc21 | <= 0.23% | Active | Active | 1.73 | 98.9 | 97.1 | 30 | 93.6 | Active | 93.8 | 0.33 | 96 | 55.6 | Active | 2.61 | 98.4 | 81.5 | IC50 (Cholinesterase [18]): 2560 nM; IC50 (Cholinesterase [21]): 2980 nM
COc1cc2c(cc1OC)C(=O)C(CC1CCN(Cc3ccccc3)CC1)C2 (configuration not stated) |  | Active | Active |  |  |  |  |  | Active |  |  |  |  | Active |  | 95.4 | 90.2 | 
